From article PMC11100557 (Science Advances, 2024)

Tests used:
KIN10 mutant 3 = KIN10 mutant 3 (Arabidopsis thaliana, UniProt Q38997, K63A/K69A/L73A/R65A/R66A); test: MST binding of ATP to KIN10 mutant 3; details: fig. S5
Method in brief: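 KIN10 kinase-domain mutant 3 (K63A-R65A-R66A-K69A-L73A), N-His6, expressed in E. coli BL21(DE3), Ni-NTA purified. Protein labeled with NT647 via NHS coupling to lysines (30 min on ice), free dye removed by size exclusion into MST buffer (50 mM phosphate pH 7.4, 150 mM NaCl, MgCl2, 1 mM DTT, 0.05% Tween 20).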

WT KIN10 [1] = target: T1, WT KIN10 (Arabidopsis thaliana, UniProt Q38997); test: KIN10 kinase activity assay with SPS peptide, WT KIN10; type: biochemical
T1 sequence (Q38997 19-271 limits assumed): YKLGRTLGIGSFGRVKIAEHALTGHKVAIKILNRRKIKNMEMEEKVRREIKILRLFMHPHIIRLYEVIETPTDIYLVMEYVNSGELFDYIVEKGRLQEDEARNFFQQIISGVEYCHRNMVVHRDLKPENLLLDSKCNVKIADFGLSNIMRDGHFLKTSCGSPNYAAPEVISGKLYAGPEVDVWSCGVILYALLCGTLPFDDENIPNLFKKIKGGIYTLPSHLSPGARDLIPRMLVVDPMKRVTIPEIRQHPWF

GRIK1-KIN10 = details: MST; ref Zhai et al. ([9]); cited from earlier work
[2] = target: plant α-catalytic subunit of SnRK1 (Arabidopsis thaliana, UniProt Q38997); test: Inhibition of the SnRK1 α-catalytic subunit by sugar phosphates; type: biochemical; details: table S4
Chain of plant α-catalytic subunit of SnRK1 (Q38997 19-271 limits assumed): as above

[3] = target: KIN10 mutant 2 (R52A-R53A-K54A-K56A) (Arabidopsis thaliana, UniProt Q38997, K54A/K56A/R52A/R53A); test: MST binding of T6P to KIN10 mutant 2
Chain of KIN10 mutant 2 (R52A-R53A-K54A-K56A) (Q38997 19-271 R52A/R53A/K54A/K56A limits assumed): as the sequence (Q38997 19-271 limits assumed) above, with R34A, R35A, K36A, K38A counted along it
Method in brief: (§1)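 Alanine-substituted KIN10 kinase domain was made by overlap PCR and cloned into pET28a. It was expressed with an N-terminal His6 tag in E. coli BL21(DE3) and Ni-NTA purified. Protein was NT647-NHS labelled and desalted into phosphate buffer pH 7.4 with NaCl, DTT and Tween 20. 100 nM labelled protein was mixed with a T6P serial dilution, and MST was read at 25°C (40% MST, 80% LED power).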

KIN10 mutant 1 = KIN10 mutant 1 (Arabidopsis thaliana, UniProt Q38997, K34A/R23A/R32A); test: KIN10 kinase activity assay with SPS peptide, mutant 1; type: biochemical; details: 1 mM T6P, 200 ng KIN10 mutant 1 and 200 ng GRIK1
Chain of KIN10 mutant 1 (Q38997 19-271 R23A/R32A/K34A limits assumed): as the sequence (Q38997 19-271 limits assumed) above, with R5A, R14A, K16A counted along it

[4] = target: T2, KIN10 mutant 3 (K63A-R65A-R66A-K69A-L73A) (Arabidopsis thaliana, UniProt Q38997, K63A/K69A/L73A/R65A/R66A); test: KIN10 kinase activity assay with SPS peptide, mutant 3; type: biochemical; details: 1 mM T6P, 50 nM KIN10 mutant 3 plus 50 nM GRIK1
T2 sequence (Q38997 19-271 K63A/R65A/R66A/K69A/L73A limits assumed): as the sequence (Q38997 19-271 limits assumed) above, with K45A, R47A, R48A, K51A, L55A counted along it

KIN10 mutant 2 = KIN10 mutant 2 (Arabidopsis thaliana, UniProt Q38997, K54A/K56A/R52A/R53A); test: KIN10 kinase activity assay with SPS peptide, mutant 2; type: biochemical; details: 1 mM T6P, 200 ng KIN10 mutant 2 and 200 ng GRIK1
Chain of KIN10 mutant 2 (Q38997 19-271 R52A/R53A/K54A/K56A limits assumed): as the sequence (Q38997 19-271 limits assumed) above, with R34A, R35A, K36A, K38A counted along it

KIN10 R141A = KIN10 R141A (Arabidopsis thaliana, UniProt Q38997, R141A); test: MST binding of T6P to KIN10 R141A
Chain of KIN10 R141A (Q38997 19-271 R141A limits assumed): as the sequence (Q38997 19-271 limits assumed) above, with R123A counted along it
Method in brief: (§2)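 N-terminal His6-tagged recombinant KIN10 was expressed in E. coli BL21(DE3), Ni-NTA purified, and NT647-labelled on lysines via NHS coupling. Free dye was removed by size exclusion into MST buffer (50 mM phosphate pH 7.4, 150 mM NaCl, 1 mM DTT, 0.05% Tween 20). 100 nM labelled protein was titrated with serially diluted T6P. Microscale thermophoresis was run at 25°C, 40% MST power and 80% LED power.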

[5] = target: KIN10 mutant 1 (R23A-R32A-K34A) (Arabidopsis thaliana, UniProt Q38997, K34A/R23A/R32A); test: MST binding of T6P to KIN10 mutant 1
Chain of KIN10 mutant 1 (R23A-R32A-K34A) (Q38997 19-271 R23A/R32A/K34A limits assumed): as the sequence (Q38997 19-271 limits assumed) above, with R5A, R14A, K16A counted along it
Method in brief: as §1

KIN10 K63A-R66A-R141A = KIN10 K63A-R66A-R141A (Arabidopsis thaliana, UniProt Q38997, K63A/R141A/R66A); test: biochemical; type: binding
Chain of KIN10 K63A-R66A-R141A (Q38997 19-271 K63A/R66A/R141A limits assumed): as the sequence (Q38997 19-271 limits assumed) above, with K45A, R48A, R123A counted along it

WT KIN10 [6] = target: T1, WT KIN10; test: MST binding of T6P to WT KIN10 kinase domain
[7] = target: T2, KIN10 mutant 3 (K63A-R65A-R66A-K69A-L73A); test: MST binding of T6P to KIN10 mutant 3
KIN10 R66A = KIN10 R66A (Arabidopsis thaliana, UniProt Q38997, R66A); test: MST binding of T6P to KIN10 R66A
Chain of KIN10 R66A (Q38997 19-271 R66A limits assumed): as the sequence (Q38997 19-271 limits assumed) above, with R48A counted along it
Method in brief: as §2

KIN10 K63A = KIN10 K63A (Arabidopsis thaliana, UniProt Q38997, K63A); test: MST binding of T6P to KIN10 K63A
Chain of KIN10 K63A (Q38997 19-271 K63A limits assumed): as the sequence (Q38997 19-271 limits assumed) above, with K45A counted along it
Method in brief: as §2

Chain of KIN10 mutant 3 (Q38997 19-271 K63A/R65A/R66A/K69A/L73A limits assumed): as the sequence (Q38997 19-271 limits assumed) above, with K45A, R47A, R48A, K51A, L55A counted along it

Compound: Nc1ncnc2c1ncn2[C@@H]1O[C@H](COP(=O)(O)OP(=O)(O)OP(=O)(O)O)[C@@H](O)[C@H]1O [ATP, adenosine triphosphate]
- Kd for ATP, mutant 3 compared with WT KIN10 (KIN10 mutant 3): no change

Compound: O=P(O)(O)OC[C@H]1O[C@H](O[C@H]2O[C@H](CO)[C@@H](O)[C@H](O)[C@H]2O)[C@H](O)[C@@H](O)[C@@H]1O [T6P, trehalose 6-phosphate]
- IC50 (WT KIN10 [1]): 40 µM
- change of basal activity of WT KIN10 on addition of T6P (WT KIN10 [1]; 1 mM T6P, 50 nM KIN10, no GRIK1): doubling
- reduction of affinity of GRIK1 for KIN10 on T6P binding (GRIK1-KIN10): threefold
- inhibition of the plant α-catalytic subunit of SnRK1 [2]: specifically inhibited
- Kd [3]: 34 ± 5 µM
- Kd by MST ([3]; KIN10 mutant 2, Table 1 series): no significant difference
- activation of mutant 1 by GRIK1 in the presence of T6P (KIN10 mutant 1): reduced
- reduction of mutant 3 activation by GRIK1 in the presence of T6P [4]: no reduction
- activation of mutant 2 by GRIK1 in the presence of T6P (KIN10 mutant 2): reduced
- Kd (KIN10 R141A): 52 ± 7 µM
- Kd [5]: 26 ± 6 µM
- Kd by MST ([5]; KIN10 mutant 1, Table 1 series): no significant difference
- Kd (KIN10 K63A-R66A-R141A; Kds determined by MST, KIN10 K63A-R66A-R141A, Table 2 series): 143 µM
- increase in Kd versus WT (KIN10 K63A-R66A-R141A; triple mutant K63A-R66A-R141A versus WT): sevenfold
- Kd (WT KIN10 [6]): 28 ± 4 µM
- Kd [7]: 165 ± 21 µM
- reduction of affinity of T6P binding versus WT KIN10 ([7]; mutant 3 versus WT): fivefold
- Kd (KIN10 R66A): 40 ± 5 µM
- Kd (KIN10 K63A): 47 ± 7 µM
- increase of Kd versus WT (KIN10 K63A; span over the three single mutants K63A, R66A and R141A, versus WT): 1.9- to 2.5 fold
